These results are taken from ChEMBL document CHEMBL1921714, “Discovery of aminobenzyloxyarylamides as κ opioid receptor selective antagonists: application to preclinical development of a κ opioid receptor antagonist receptor occupancy tracer” (J Med Chem, 2011).

Activity calls are given as the source filed them. The calls are words filed in the database; no cut-off is given here. A value given as a limit tells only on which side of the number the result lay.

The subject of data set [1] is CHO. The data set is described as follows: Selectivity ratio of Ki for human opioid mu receptor expressed in CHO cells to Ki for human opioid kappa receptor expressed in CHO cells. The class given is cell-based.
The target in data set [2] is T1, Delta-type opioid receptor (Homo sapiens, UniProt P41143). Kind of data set: Agonist activity at human opioid delta receptor expressed in HEK293 cells assessed as stimulation of [35S]-GTPgammaS binding at 10 uM. It is filed as functional, cell-based. Put shortly:
(§1)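 Agonist mode: membranes from CHO (κ, μ) or HEK293 (δ) cells expressing cloned human receptors, no agonist added, tested at up to 10 μM. [35S]GTP-γ-S (0.5 nM final) binding in HEPES pH 7.4, MgCl2, NaCl, EDTA, DTT, 200 μM GDP. Read by WGA SPA beads after 2 h (δ) or 4 h (κ, μ) at room temperature, then 4 °C overnight.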

Data set [3] deals with T2, Kappa-type opioid receptor (Homo sapiens, UniProt P41145). The data set is described as follows: Displacement of [3H]diprenorphine from human opioid kappa receptor expressed in CHO cells after 120 mins by scintillation counting. The class given is cell-based. Put shortly: (§2)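 11-point curves, 0.01 nM–1 μM final. 120 min at 22 °C, then filtration and scintillation counting. Nonspecific binding set by 10 μM naltrexone. Four-parameter IC50; Ki by Cheng–Prusoff.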
A general note: In a radioligand displacement assay an active substance lowers the binding of a labelled ligand.

Data set [4] has as its system HEK293. The data set is described as follows: Selectivity ratio of Ki for human opioid delta receptor expressed in HEK293 cells to Ki for human opioid kappa receptor expressed in CHO cells. The class given is cell-based.
In data set [5] the target is T3, Mu-type opioid receptor (Homo sapiens, UniProt P35372). The data set is described as follows: Agonist activity at human opioid mu receptor expressed in CHO cells assessed as stimulation of [35S]-GTPgammaS binding at 10 uM. It is filed as functional, cell-based. Put shortly: as §1
(In general: GTPγS resists hydrolysis and so accumulates on activated G proteins.)

Data set [6] addresses T2, Kappa-type opioid receptor. Kind of data set: Agonist activity at human opioid kappa receptor expressed in CHO cells assessed as stimulation of [35S]-GTPgammaS binding at 10 uM. The class given is functional, cell-based. Summed up:
as §1

Data set [7] addresses T3, Mu-type opioid receptor. Kind of data set: Displacement of [3H]diprenorphine from human opioid mu receptor expressed in CHO cells after 120 mins by scintillation counting. It is filed as cell-based. Summed up:
as §2

Data set [8] has as its target T1, Delta-type opioid receptor. The data set is described as follows: Displacement of [3H]diprenorphine from human opioid delta receptor expressed in HEK293 cells after 120 mins by scintillation counting. It is filed as cell-based. Summed up:
as §2

Data set [9] deals with CHO. Kind of data set: Selectivity ratio of Kb for human opioid mu receptor expressed in CHO cells to Kb for human opioid kappa receptor expressed in CHO cells. It is filed as cell-based. Summed up:
(§3)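 Kb ratios from antagonist [35S]GTP-γ-S SPA on CHO (κ, μ) or HEK293 (δ) membranes. Agonists at about 80% maximal: U69,593 300 nM (κ), DAMGO 1 μM (μ), DPDPE 30 nM (δ). 11-point curves, top 1 or 10 μM. Nonspecific binding: NorBNI, naltrexone or naltriben, each 10 μM. Kb = IC50/(1+D/EC50); geometric means with SEM.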

The subject of data set [10] is HEK293. The data set is described as follows: Selectivity ratio of Kb for human opioid delta receptor expressed in HEK293 cells to Kb for human opioid kappa receptor expressed in CHO cells. The class given is cell-based. Put shortly: as §3
The target of data set [11] is T2, Kappa-type opioid receptor. The data set is described as follows: Antagonist activity at human opioid kappa receptor expressed in CHO cells assessed as inhibition of U69593-induced [35S]GTP-gamma-S binding after 4 hrs by scintillation counting. It is filed as functional, cell-based.
For data set [12], the target named is T1, Delta-type opioid receptor. The data set is described as follows: Antagonist activity at human opioid delta receptor expressed in HEK293 cells assessed as inhibition of DPDPE-induced [35S]GTP-gamma-S binding after 4 hrs by scintillation counting. It is filed as functional, cell-based.
The target of data set [13] is T3, Mu-type opioid receptor. The data set is described as follows: Antagonist activity at human opioid mu receptor expressed in CHO cells assessed as inhibition of DAMGO-induced [35S]GTP-gamma-S binding after 4 hrs by scintillation counting. The class given is functional, cell-based.
In data set [14] the test system is Striatum. Kind of data set: Drug uptake in rat striatum at 1 ug/kg, iv measured after 40 mins by LC/MS-MS analysis. It is filed as ADME, organism-based. Particulars: in vivo, 0.001 mg/kg. Summed up:
(§4)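 Groups of four rats received a single iv tracer dose and were killed 20 or 40 min later. Striatum was weighed, homogenized in 4 volumes acetonitrile/0.1% formic acid and centrifuged. The supernatant was diluted and analysed by LC/MS/MS against standards spiked into naive rat brain. %SUV = tissue amount/injected dose × 100.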

Data set [15] concerns Striatum. The data set is described as follows: Drug uptake in rat striatum at 3 ug/kg, iv measured after 40 mins by LC/MS-MS analysis. The following applies: in vivo, 0.003 mg/kg. The class given is ADME, organism-based. Put shortly: as §4

T3 sequence (P35372 whole entry): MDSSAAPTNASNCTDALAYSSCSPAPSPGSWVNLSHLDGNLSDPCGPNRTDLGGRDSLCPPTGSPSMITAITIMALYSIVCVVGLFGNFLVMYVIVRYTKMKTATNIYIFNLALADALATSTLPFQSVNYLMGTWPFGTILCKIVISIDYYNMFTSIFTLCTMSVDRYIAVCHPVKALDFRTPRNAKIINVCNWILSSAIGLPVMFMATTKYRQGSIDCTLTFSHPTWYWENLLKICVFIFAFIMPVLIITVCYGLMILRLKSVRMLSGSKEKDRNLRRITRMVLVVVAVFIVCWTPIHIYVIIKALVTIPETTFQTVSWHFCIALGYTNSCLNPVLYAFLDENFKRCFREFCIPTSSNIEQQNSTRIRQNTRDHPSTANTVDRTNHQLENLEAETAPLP
T2 sequence (P41145 whole entry): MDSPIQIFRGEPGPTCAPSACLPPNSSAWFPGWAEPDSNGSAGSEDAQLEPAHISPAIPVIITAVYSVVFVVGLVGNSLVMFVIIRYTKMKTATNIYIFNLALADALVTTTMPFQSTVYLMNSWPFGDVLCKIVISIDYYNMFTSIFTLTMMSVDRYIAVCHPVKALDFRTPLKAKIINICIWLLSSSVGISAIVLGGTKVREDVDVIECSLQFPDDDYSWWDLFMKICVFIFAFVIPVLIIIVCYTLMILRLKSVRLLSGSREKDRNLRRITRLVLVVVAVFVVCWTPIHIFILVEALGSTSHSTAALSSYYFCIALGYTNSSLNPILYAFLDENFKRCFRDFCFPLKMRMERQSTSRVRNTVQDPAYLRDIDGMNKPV
T1 sequence (P41143 whole entry): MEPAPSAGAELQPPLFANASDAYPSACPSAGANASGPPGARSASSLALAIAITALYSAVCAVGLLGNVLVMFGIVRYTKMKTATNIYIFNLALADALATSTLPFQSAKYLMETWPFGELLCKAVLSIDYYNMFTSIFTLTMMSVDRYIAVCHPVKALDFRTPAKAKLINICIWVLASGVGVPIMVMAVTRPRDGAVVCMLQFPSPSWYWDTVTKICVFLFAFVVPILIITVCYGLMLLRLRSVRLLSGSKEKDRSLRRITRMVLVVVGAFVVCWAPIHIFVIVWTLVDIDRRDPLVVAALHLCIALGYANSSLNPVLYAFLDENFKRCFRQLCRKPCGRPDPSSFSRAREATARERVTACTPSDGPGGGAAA

What is called Ki is a measure of affinity in units of concentration, obtained from inhibition or displacement. A lower Ki goes with tighter binding. As for `NC(=O)c1ccc(Oc2ccc(CN3CCCC3c3cccnc3)cc2)c(Cl)c1` (racemic), the Ratio Ki in the data set on CHO [1] turned out to be 51; with HEK293 [4], 404. For the same compound, the result (in data set [2]; at Mu-type opioid receptor [5]; in data set [6]) was inactive. In addition, the inhibition constant Ki in data set [3] worked out at 0.622 nM; on Mu-type opioid receptor [7], 31.5 nM; in [8] it was 251 nM.

A word on the Kb: it is the equilibrium dissociation constant of an antagonist, usually derived from a functional assay. Take `Cc1cc(C)cc([C@H]2CCCN2Cc2ccc(Oc3ccc(C(N)=O)cc3F)cc2)c1`: the Ratio Ki in the data set on CHO [1] amounted to 7; with HEK293 [4] it was 12. Besides, the outcome (in [2]; on Mu-type opioid receptor [5]; in data set [6]) was inactive. Besides, the Ratio with CHO [9] was 2; with HEK293 [10], 5. Further, the Ki in [3] worked out at 14 nM; on Mu-type opioid receptor [7], 101 nM; in data set [8] it was 165 nM. In addition, the Kb amounted to 44.8 nM in data set [11], 220 nM in data set [12] and 69.6 nM on Mu-type opioid receptor [13].

For `NC(=O)c1ccc(Oc2ccc(CN3CCC[C@@H]3c3cccnc3)cc2)c(Cl)c1`, the Ratio Ki in the data set with CHO [1] and in the data set on HEK293 [4] was over 11 each time. Besides, the result (in data set [2]; on Mu-type opioid receptor [5]; in [6]) was inactive. For the same compound, the Ki in data set [3] is 44.9 nM; at Mu-type opioid receptor [7] it was over 500 nM; in data set [8], over 500 nM.

Turning to `Cc1cc(C)cc([C@@H]2CCCN2Cc2ccc(Oc3ccc(C(N)=O)cc3F)cc2)c1` [ATICAPRANT], the results for the Ratio Ki in the data set on CHO [1] and in the data set with HEK293 [4] were 24 and 175, respectively. Besides, the outcome (in data set [2]; on Mu-type opioid receptor [5]; in data set [6]) was inactive. The Ratio in the data set with CHO [9] worked out at 21; in the data set with HEK293 [10], 135. The Ki in [3] came to 0.949 nM; on Mu-type opioid receptor [7], 22.7 nM. The Kb in data set [11] came out at 0.813 nM; in data set [12] it was 110 nM; on Mu-type opioid receptor [13], 17.4 nM.

Regarding `Oc1ccc2c3c1O[C@H]1c4[nH]c5c(c4C[C@@]4(O)[C@@H](C2)N(CC2CC2)CC[C@]314)C[C@@]1(O)[C@H]2Cc3ccc(O)c4c3[C@@]1(CCN2CC1CC1)[C@H]5O4`, the outcome (in data set [2]; at Mu-type opioid receptor [5]; in data set [6]) was inactive.

For `NC(=O)c1ccc(Oc2ccc(CN3CCCC3c3ccccc3)cc2)nc1` (racemic), the results for the Ratio Ki in the data set on CHO [1] and in the data set with HEK293 [4] were 25 and over 50, respectively. Further, the result (in [2]; at Mu-type opioid receptor [5]; in [6]) was inactive. The values for the Ratio in the data set with CHO [9] and in the data set on HEK293 [10] were 9 and 37, respectively. The Ki in [3] is 9.21 nM; on Mu-type opioid receptor [7] it was 232 nM; in [8] it was over 500 nM. For the same compound, the figures for the Kb (in [11]; in data set [12]; on Mu-type opioid receptor [13]) were 17 nM, 635 nM and 150 nM, respectively.

`CC(C)[C@@H](CN1CC[C@@](C)(c2cccc(O)c2)[C@@H](C)C1)NC(=O)[C@H]1Cc2ccc(O)cc2CN1`: the outcome (in [2]; on Mu-type opioid receptor [5]; in data set [6]) was inactive.

As to `CC1(C)CN(Cc2ccc(Oc3ccc(C(N)=O)cn3)cc2)[C@@H]1c1ccccc1`, the result (in data set [2]; on Mu-type opioid receptor [5]; in data set [6]) was inactive. Besides, the Ratio in the data set with CHO [9] came out at 15; with HEK293 [10], 137. In the data set on Striatum [14], the SUV worked out at 270%. Further, the inhibition constant Ki in [3] is 1.05 nM; at Mu-type opioid receptor [7], 43.1 nM; in data set [8], over 500 nM. Moreover, the Kb in [11] turned out to be 2.46 nM; in data set [12], 338 nM; at Mu-type opioid receptor [13], 36.6 nM.

`CC1(C)CN(Cc2ccc(Oc3ccc(C(N)=O)cn3)cc2)C1c1ccccc1` (racemic): the result (in [2]; at Mu-type opioid receptor [5]; in data set [6]) was inactive. Also, the Ki in data set [3] is 1.41 nM; at Mu-type opioid receptor [7], 52.7 nM; in [8], over 500 nM.

Consider `CC1(C)CN(Cc2ccc(Oc3ccc(C(N)=O)cn3)cc2)[C@H]1c1ccccc1`, for which the result (in [2]; at Mu-type opioid receptor [5]; in data set [6]) was inactive. Also, the Ratio in the data set on CHO [9] is 3; in the data set on HEK293 [10] it was over 65. Further, the values for the Ki (in [3]; at Mu-type opioid receptor [7]; in [8]) were 26.7 nM, 107 nM and over 500 nM, respectively. The Kb is 15.2 nM in [11], over 1000 nM in data set [12] and 43.8 nM on Mu-type opioid receptor [13].

For `NC(=O)c1ccc(Oc2ccc(CNCc3ccccc3)cc2)nc1`, the results for the Ratio Ki with CHO [1] and with HEK293 [4] were 1 and 16, respectively. Also, the result (in [2]; on Mu-type opioid receptor [5]; in [6]) was inactive. The values for the Ratio in the data set on CHO [9] and with HEK293 [10] were 1 and 14, respectively. In addition, the figures for the Ki (in data set [3]; at Mu-type opioid receptor [7]; in data set [8]) were 1.78 nM, 2.43 nM and 27.6 nM, respectively. For the same compound, the values for the Kb (in data set [11]; in [12]; at Mu-type opioid receptor [13]) were 4.33 nM, 60.3 nM and 3.8 nM, respectively.

As to `NC(=O)c1ccc(Oc2ccc(CN3CCCC3c3cccc(F)c3)cc2)c(F)c1` (racemic), the results for the Ratio Ki in the data set on CHO [1] and in the data set on HEK293 [4] were 67 and 303, respectively. Further, the result (in data set [2]; on Mu-type opioid receptor [5]; in [6]) was inactive. Further, the Ratio in the data set on CHO [9] is 18; in the data set with HEK293 [10], 149. The Ki in data set [3] turned out to be 0.617 nM; on Mu-type opioid receptor [7], 41.1 nM; in data set [8] it was 187 nM. For the same compound, the Kb turned out to be 3.52 nM in data set [11], 525 nM in data set [12] and 63.5 nM at Mu-type opioid receptor [13].

For `NC(=O)c1ccc(Oc2ccc(CN3CCC[C@@H]3c3cccc(F)c3)cc2)c(F)c1`, the Ratio Ki in the data set on CHO [1] and with HEK293 [4] was over 9 throughout. For the same compound, the outcome (in data set [2]; on Mu-type opioid receptor [5]; in data set [6]) was inactive. The Ratio in the data set with CHO [9] and in the data set with HEK293 [10] was over 5 in each case. The Ki in data set [3] was 53.7 nM; at Mu-type opioid receptor [7] it was over 500 nM; in data set [8] it was over 500 nM. The Kb in data set [11] was 88.7 nM; in data set [12], over 1000 nM; on Mu-type opioid receptor [13], over 500 nM.

With `CC(C)[C@@H](CN1CC[C@@](C)(c2cccc(O)c2)[C@@H](C)C1)NC(=O)[C@H]1Cc2ccc(O)cc2CN1C`, the Ratio Ki in the data set with CHO [1] was 201; in the data set with HEK293 [4], over 3200. The result (in data set [2]; on Mu-type opioid receptor [5]; in data set [6]) was inactive. The compound further returned an SUV in the data set on Striatum [15] of 23%. The Ratio in the data set on CHO [9] stood at 69; in the data set with HEK293 [10], 3820. Besides, the Ki in [3] was 0.153 nM; at Mu-type opioid receptor [7], 30.8 nM; in data set [8] it was over 500 nM. The results for the Kb (in data set [11]; in data set [12]; on Mu-type opioid receptor [13]) were 0.162 nM, 619 nM and 11.2 nM, respectively.
